In ChEMBL document CHEMBL3352743, “Chemically accessible hsp90 inhibitor that does not induce a heat shock response” (ACS Med Chem Lett, 2014):
In brackets after ≈: the same amount, converted by molar mass. Activity calls are given as the source filed them. The rule behind the calls is not given here. Peptide text beside a SMILES is read from it.

Tests used:
[1] = Cytotoxicity against human HCT116 cells after 72 hrs by CCK8 assay; assay type: functional, cell-based; settings: HCT-116, 72 h
[2] = Cytotoxicity against human MIAPaCa2 cells after 72 hrs by CCK8 assay; assay type: functional, cell-based; settings: MIA PaCa-2, 72 h
[3] = Solubility in 80% EtOH/20% water; assay type: physicochemical
[4] = target: Heat shock protein HSP 90-beta (Oryctolagus cuniculus) (UniProt P30947); assay: Inhibition of HSP90 in rabbit reticulocyte lysates at 5 uM pre-incubated for 2 hrs by firefly luciferase protein re-folding assay
[5] = target: Heat shock protein HSP 90-beta (Oryctolagus cuniculus) (UniProt P30947); assay: Inhibition of HSP90 in rabbit reticulocyte lysates at 5 uM […] by firefly luciferase protein re-folding assay; settings: in the assay text read “2 hrs” for “5 hrs”
Procedure, shortened: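 Denatured firefly luciferase incubated for 2 h in rabbit reticulocyte lysate pretreated with compound. Refolding read as luciferase activity relative to control. Mean ± SEM, n = 3.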

[6] = Reduction in HSF1 protein expression in human HCT116 cells at IC50 level by western blotting method; assay type: functional, cell-based; settings: HCT-116
[7] = Reduction in HSP90 protein expression in human HCT116 cells at IC50 level by western blotting method; assay type: functional, cell-based; settings: HCT-116
[8] = Reduction in HSP70 protein expression in human HCT116 cells at IC50 level by western blotting method; assay type: functional, cell-based; settings: HCT-116
[9] = Reduction in HSP40 protein expression in human HCT116 cells at IC50 level by western blotting method; assay type: functional, cell-based; settings: HCT-116
[10] = Reduction in HSP27 protein expression in human HCT116 cells at IC50 level by western blotting method; assay type: functional, cell-based; settings: HCT-116
[11] = Reduction in HSF1 protein expression in human MIAPaCa2 cells at IC50 level by western blotting method; assay type: functional, cell-based; settings: MIA PaCa-2
[12] = Reduction in HSP90 protein expression in human MIAPaCa2 cells at IC50 level by western blotting method; assay type: functional, cell-based; settings: MIA PaCa-2
[13] = Reduction in HSP70 protein expression in human MIAPaCa2 cells at IC50 level by western blotting method; assay type: functional, cell-based; settings: MIA PaCa-2
[14] = Reduction in HSP40 protein expression in human MIAPaCa2 cells at IC50 level by western blotting method; assay type: functional, cell-based; settings: MIA PaCa-2
[15] = Reduction in HSP27 protein expression in human MIAPaCa2 cells at IC50 level by western blotting method; assay type: functional, cell-based; settings: MIA PaCa-2
[16] = Reduction in HSF1 protein expression in human HCT116 cells at 50 uM by western blotting method relative to untreated control; assay type: functional, cell-based; settings: HCT-116
[17] = Reduction in HSP90 protein expression in human HCT116 cells at 50 uM by western blotting method relative to untreated control; assay type: functional, cell-based; settings: HCT-116
[18] = Reduction in HSP70 protein expression in human HCT116 cells at 50 uM by western blotting method relative to untreated control; assay type: functional, cell-based; settings: HCT-116
[19] = Reduction in HSP40 protein expression in human HCT116 cells at 50 uM by western blotting method relative to untreated control; assay type: functional, cell-based; settings: HCT-116
[20] = Reduction in HSP27 protein expression in human HCT116 cells at 50 uM by western blotting method relative to untreated control; assay type: functional, cell-based; settings: HCT-116
[21] = Reduction in HSF1 protein expression in human MIAPaCa2 cells at 50 uM by western blotting method relative to untreated control; assay type: functional, cell-based; settings: MIA PaCa-2
[22] = Reduction in HSP90 protein expression in human MIAPaCa2 cells at 50 uM by western blotting method relative to untreated control; assay type: functional, cell-based; settings: MIA PaCa-2
[23] = Reduction in HSP70 protein expression in human MIAPaCa2 cells at 50 uM by western blotting method relative to untreated control; assay type: functional, cell-based; settings: MIA PaCa-2
[24] = Reduction in HSP40 protein expression in human MIAPaCa2 cells at 50 uM by western blotting method relative to untreated control; assay type: functional, cell-based; settings: MIA PaCa-2
[25] = Reduction in HSP27 protein expression in human MIAPaCa2 cells at 50 uM by western blotting method relative to untreated control; assay type: functional, cell-based; settings: MIA PaCa-2
HCT-116 [26] = assay: Induction of apoptosis in human HCT116 cells at 50 uM after 24 hrs by annexin V and 7-AAD staining based flow cytometry; assay type: functional
HCT-116 [27] = assay: Induction of apoptosis in human HCT116 cells assessed as caspase 3/7 activation at 50 uM after 24 hrs by luminometry; assay type: functional
MIA PaCa-2 [28] = assay: Induction of apoptosis in human MIAPaCa2 cells assessed as caspase 3/7 activation at 50 uM after 24 hrs by luminometry; assay type: functional
HCT-116 [29] = assay: Induction of cell cycle arrest in human HCT116 cells assessed as accumulation at G0/G1 phase at 5 uM after 24 hrs by propidium iodide staining based cytometry; assay type: functional
MIA PaCa-2 [30] = assay: Induction of cell cycle arrest in human MIAPaCa2 cells assessed as accumulation at G0/G1 phase at 5 uM after 24 hrs by propidium iodide staining based cytometry; assay type: functional
[31] = 80% EtOH/20% water, read-out: solubility

Chain of Heat shock protein HSP 90-beta (Oryctolagus cuniculus) (P30947 whole entry): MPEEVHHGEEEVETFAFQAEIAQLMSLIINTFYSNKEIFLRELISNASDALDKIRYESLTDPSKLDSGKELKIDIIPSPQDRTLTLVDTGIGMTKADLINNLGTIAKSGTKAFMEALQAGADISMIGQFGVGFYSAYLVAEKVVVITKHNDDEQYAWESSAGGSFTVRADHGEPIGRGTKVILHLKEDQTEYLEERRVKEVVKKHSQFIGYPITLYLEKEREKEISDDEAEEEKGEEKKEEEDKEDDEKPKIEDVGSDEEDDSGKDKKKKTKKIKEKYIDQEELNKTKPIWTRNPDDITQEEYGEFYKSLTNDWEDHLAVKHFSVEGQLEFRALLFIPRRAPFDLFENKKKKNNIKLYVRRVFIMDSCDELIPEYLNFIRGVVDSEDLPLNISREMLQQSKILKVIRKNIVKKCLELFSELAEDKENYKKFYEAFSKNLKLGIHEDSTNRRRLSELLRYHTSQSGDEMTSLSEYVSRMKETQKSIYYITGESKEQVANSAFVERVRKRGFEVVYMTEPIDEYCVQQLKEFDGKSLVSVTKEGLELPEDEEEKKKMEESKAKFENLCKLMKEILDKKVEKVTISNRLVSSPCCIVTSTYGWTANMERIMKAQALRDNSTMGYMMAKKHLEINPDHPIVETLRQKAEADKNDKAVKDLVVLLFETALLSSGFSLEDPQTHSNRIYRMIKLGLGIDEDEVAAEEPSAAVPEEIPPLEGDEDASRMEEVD

Which results are given for `CC(C)C[C@@H]1NC(=O)[C@H](C(C)C)N(C)C(=O)[C@@H](CC(C)C)NC(=O)[C@@H](Cc2ccccc2)NC(=O)[C@@H]([C@H](OCc2ccccc2)c2ccccc2)NC1=O` (HELM PEPTIDE1{L.[O=C([C@H](N[*:1])[C@H](OCc1ccccc1)c1ccccc1)[*:2]].[dF].[dL].[meV]}$PEPTIDE1,PEPTIDE1,1:R1-5:R2$$$V2.0)?
IC50 [1]: 7.4 µM; IC50 [2]: 7.8 µM; solubility [3, 31]: 5200 µg/mL (≈ 7030 µM); inhibition [4]: 25%

Which results are given for `CC(C)C[C@@H]1NC(=O)[C@H](C(C)C)N(C)C(=O)[C@@H](CC(C)C)NC(=O)[C@@H](Cc2ccccn2)NC(=O)[C@@H](C(c2ccccc2)c2ccccc2)NC1=O`?
IC50 [1]: 18.1 µM; IC50 [2]: 23.6 µM

Which IC50 [1] does the source give for `CC(C)C[C@@H]1NC(=O)[C@H](C(C)C)N(C)C(=O)[C@@H](CC(C)C)NC(=O)[C@@H](Cc2ccccc2)NC(=O)[C@@H](C(c2ccccc2)c2ccccc2)NC1=O` here?
The IC50 was 7.6 µM.

What about the IC50 [2] of the same compound?
The IC50 was 12.8 µM.

What about the solubility [3, 31] of the same compound?
Its solubility is 2100 µg/mL (≈ 2960 µM).

For `CC(C)C[C@@H]1NC(=O)[C@H](C(C)C)N(C)C(=O)[C@@H](CC(C)C)NC(=O)[C@@H](Cc2cscn2)NC(=O)[C@@H](C(c2ccccc2)c2ccccc2)NC1=O` (HELM PEPTIDE1{L.[O=C([C@H](N[*:1])C(c1ccccc1)c1ccccc1)[*:2]].[O=C([C@@H](Cc1cscn1)N[*:1])[*:2]].[dL].[meV]}$PEPTIDE1,PEPTIDE1,1:R1-5:R2$$$V2.0), which IC50 [1] is on record?
The IC50 was 5 µM.

What about the IC50 [2] of the same compound?
The IC50 was 5.5 µM.

And the solubility ([3]; buffer)?
Its solubility is 9500 µg/mL (≈ 13300 µM).

And the inhibition [5]?
Its inhibition is 42%.

What about the inhibition [6] of the same compound?
The inhibition was “Active”.

And the inhibition [7]?
The inhibition was “Active”.

What about the inhibition [8] of the same compound?
The inhibition was “Active”.

What about the inhibition [9] of the same compound?
The inhibition was “Active”.

And the inhibition [10]?
The inhibition was “Active”.

What about the inhibition [11] of the same compound?
The inhibition was “Active”.

And the inhibition [12]?
The inhibition was “Active”.

And the inhibition [13]?
Its inhibition is “Active”.

What about the inhibition [14] of the same compound?
The inhibition was “Active”.

What about the inhibition [15] of the same compound?
The inhibition was “Active”.

And the fold change (FC) [16]?
Its fold change (FC) is 2.

And the fold change (FC) [17]?
The fold change (FC) was 2.

And the fold change (FC) [18]?
The fold change (FC) was 2.

And the fold change (FC) [19]?
Its fold change (FC) is 2.

And the fold change (FC) [20]?
Its fold change (FC) is 2.

And the fold change (FC) [21]?
Its fold change (FC) is 2.

And the fold change (FC) [22]?
The fold change (FC) was 2.

And the fold change (FC) [23]?
The fold change (FC) was 2.

What about the fold change (FC) [24] of the same compound?
The fold change (FC) was 2.

And the fold change (FC) [25]?
Its fold change (FC) is 2.

And the Activity (HCT-116 [26])?
Its Activity is 75%.

What about the “fold change (FC)” value (HCT-116 [27]) of the same compound?
Its value is 4.

And the “fold change (FC)” value (MIA PaCa-2 [28])?
Its value is 4.

What about the Activity (HCT-116 [29]) of the same compound?
Its Activity is “Active”.

And the Activity (MIA PaCa-2 [30])?
The Activity was “Active”.

For `CC(C)C[C@@H]1NC(=O)[C@H](C(C)C)N(C)C(=O)[C@@H](CC(C)C)NC(=O)[C@@H](Cc2c[nH]c3ccccc23)NC(=O)[C@@H](C(c2ccccc2)c2ccccc2)NC1=O`, which IC50 [1] is on record?
The IC50 was 3.9 µM.

What about the IC50 [2] of the same compound?
Its IC50 is 4.5 µM.

And the solubility [3, 31]?
The solubility was 1900 µg/mL (≈ 2540 µM).
